Among the data in ChEMBL document CHEMBL1833901, “MDM2-p53 protein-protein interaction inhibitors: a-ring substituted isoindolinones” (Bioorg Med Chem Lett, 2011) are IC50, GI50 and Activity values, retold here.

Calls of active or inactive are those of the source. The rule behind the calls is not given here.

In experiment [1] the target is Tumour suppressor p53/oncoprotein Mdm2 (Homo sapiens, UniProt Q00987). Description: Inhibition of human MDM2-p53 interaction after 20 mins by […] method. The experiment is classed as protein assay.
Chain of Tumour suppressor p53/oncoprotein Mdm2 (P04637 whole entry): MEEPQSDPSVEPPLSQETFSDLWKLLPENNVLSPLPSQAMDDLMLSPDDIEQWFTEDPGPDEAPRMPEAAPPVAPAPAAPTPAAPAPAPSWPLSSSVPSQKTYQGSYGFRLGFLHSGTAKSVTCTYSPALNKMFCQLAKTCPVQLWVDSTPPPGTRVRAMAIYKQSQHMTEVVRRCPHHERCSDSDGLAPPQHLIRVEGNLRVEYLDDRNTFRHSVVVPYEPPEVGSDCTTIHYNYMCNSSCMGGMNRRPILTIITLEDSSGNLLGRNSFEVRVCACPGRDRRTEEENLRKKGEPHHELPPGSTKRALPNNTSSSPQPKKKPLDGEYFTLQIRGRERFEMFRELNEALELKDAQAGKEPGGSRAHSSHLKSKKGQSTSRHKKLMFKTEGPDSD
Chain of Tumour suppressor p53/oncoprotein Mdm2 (Q00987 whole entry): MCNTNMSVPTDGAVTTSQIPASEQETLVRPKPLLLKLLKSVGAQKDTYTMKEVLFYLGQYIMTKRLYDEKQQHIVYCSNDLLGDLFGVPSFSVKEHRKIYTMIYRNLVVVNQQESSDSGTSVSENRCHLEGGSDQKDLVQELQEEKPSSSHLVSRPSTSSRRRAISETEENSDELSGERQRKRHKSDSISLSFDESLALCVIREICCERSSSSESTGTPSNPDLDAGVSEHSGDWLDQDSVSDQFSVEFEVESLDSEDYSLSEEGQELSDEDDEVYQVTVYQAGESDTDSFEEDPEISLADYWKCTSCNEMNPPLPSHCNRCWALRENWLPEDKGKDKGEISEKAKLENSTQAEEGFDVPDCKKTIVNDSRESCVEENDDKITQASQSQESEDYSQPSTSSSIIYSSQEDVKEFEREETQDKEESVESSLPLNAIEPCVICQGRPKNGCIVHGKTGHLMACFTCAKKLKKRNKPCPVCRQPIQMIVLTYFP
Experiment [2] is described as follows: Growth inhibition of human A2780/CP70 cells expressing isogenically paired p53 mutant by SRB assay. The format is functional.
Experiment [3] relates to HCT-116. Kind of experiment: Growth inhibition of p53 deficient human HCT116 cells expressing MDM2 by SRB assay. The experiment is classed as functional.
A further experiment has as its system A2780. Description: Growth inhibition of human A2780 cells expressing MDM2 by SRB assay. The experiment is classed as functional.
For experiment [4], the system named is HCT-116. Description: Growth inhibition of human HCT116 cells expressing MDM2 by SRB assay. The experiment is classed as functional.
Experiment [5] has as its system SJSA-1. Kind of experiment: Growth inhibition of human SJSA1 cells expressing MDM2 by SRB assay. The experiment is classed as functional. Put shortly:
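Growth inhibition assayed in the MDM2-amplified cell line SJSA-1. Values are the mean of at least three determinations ± SE.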

Experiment [6] has as its system SJSA-1. Description: Increase of P53 expression in human SJSA1 cells after 6 hrs by Western blotting. The format is functional, cell-based.
For experiment [7], the system named is SJSA-1. Description: Increase of MDM2 expression in human SJSA1 cells after 6 hrs by Western blotting. The format is functional, cell-based.
Experiment [8] concerns SJSA-1. Kind of experiment: Increase of P21 protein level in human SJSA1 cells after 6 hrs by Western blotting. The format is functional, cell-based.
In experiment [9] the test system is SJSA-1. Kind of experiment: Increase of MDM2 expression in human SJSA1 cells at 5 to 10 uM after 6 hrs by Western blotting. The format is functional, cell-based.
Experiment [10] concerns SJSA-1. Kind of experiment: Increase of P21 protein level in human SJSA1 cells at 5 to 10 uM after 6 hrs by Western blotting. The format is functional, cell-based.
For experiment [11], the system named is SJSA-1. Description: Increase of P53 expression in human SJSA1 cells at 5 to 10 uM after 6 hrs by Western blotting. The experiment is classed as functional, cell-based.

With `CC1=C(C)C(OCC2(CO)CC2)(c2ccc(Cl)cc2)N(Cc2ccccc2)C1=O` (stereo not drawn), in [1], inhibition was half-maximal at 3.45 µM (IC50).
For the compound `O=C1c2cccc(Cl)c2C(OCC2(CO)CC2)(c2ccc(Cl)cc2)N1Cc1ccc([N+](=O)[O-])cc1` (single isomer, unassigned; (-)) [listing 1 of 2 here], the GI50 in experiment [2] (Homo sapiens, A2780/CP70) worked out at 13.6 µM; with HCT-116 [3] (Homo sapiens, HCT-116), 12.5 µM; in the experiment with A2780, 3.3 µM; in the experiment with HCT-116 [4] it was 3.7 µM; in the experiment on SJSA-1 [5] it was 3.7 µM.
Regarding `O=C1c2cccc(Cl)c2C(OCC2(CO)CC2)(c2ccc(Cl)cc2)N1Cc1ccc([N+](=O)[O-])cc1` (racemic) [listing 1 of 2 here], the Activity result with SJSA-1 [6], in the experiment on SJSA-1 [7] and in the experiment with SJSA-1 [8] was “Dose-dependent effect” each time.
Turning to `O=C1c2cccc(Cl)c2C(OCC2(CO)CC2)(c2ccc(Cl)cc2)N1Cc1ccc([N+](=O)[O-])cc1` (single isomer, unassigned; (+)) [listing 1 of 2 here], the GI50 in experiment [2] is 14.5 µM; in the experiment on HCT-116 [3], 14.4 µM; in the experiment on A2780, 7.7 µM; in the experiment on HCT-116 [4], 12.3 µM; with SJSA-1 [5], 12.2 µM.
For the compound `COc1ccc(C2=N[C@@H](c3ccc(Cl)cc3)[C@@H](c3ccc(Cl)cc3)N2C(=O)N2CCNC(=O)C2)c(OC(C)C)c1` [NUTLIN-3], the GI50 in [2] (Homo sapiens, A2780/CP70) is 20.4 µM; in the experiment on HCT-116 [3] (Homo sapiens, HCT-116) it was 25.6 µM; in the experiment on A2780 (Homo sapiens, A2780) it was 1.6 µM; with HCT-116 [4] (Homo sapiens, HCT-116), 2.1 µM; in the experiment on SJSA-1 [5] (Homo sapiens, SJSA-1), 1.3 µM.
For `CC(C)(C)C[C@H]1N[C@@H](C(=O)NCCN2CCOCC2)[C@H](c2cccc(Cl)c2F)[C@@]12C(=O)Nc1cc(Cl)ccc12`, the concentration for 50% growth inhibition (GI50) came to 15.1 µM in experiment [2] (Homo sapiens, A2780/CP70); 11.8 µM in the experiment on HCT-116 [3] (Homo sapiens, HCT-116); 1.19 µM with A2780 (Homo sapiens, A2780); 1.3 µM with HCT-116 [4] (Homo sapiens, HCT-116); 0.55 µM with SJSA-1 [5] (Homo sapiens, SJSA-1).
With `O=C1c2cccc(Cl)c2C(OCC2(CO)CC2)(c2ccc(Cl)cc2)N1Cc1ccc([N+](=O)[O-])cc1` (racemic) [listing 2 of 2 here], the GI50 in [2] is 15.9 µM; with HCT-116 [3] it was 14.9 µM; with A2780, 4.2 µM; with HCT-116 [4], 6 µM; with SJSA-1 [5], 6 µM.
In the case of `CCCN1C(=O)C(C)=C(C)C1(OCC1(CO)CC1)c1ccc(Cl)cc1` (stereo not drawn), the IC50 in [1] amounted to 8.9 µM.
With `O=C1c2cccc(Cl)c2C(OCC2(CO)CC2)(c2ccc(Cl)cc2)N1Cc1ccc([N+](=O)[O-])cc1` (single isomer, unassigned; (+)) [listing 2 of 2 here], the outcome with SJSA-1 [9], with SJSA-1 [10] and with SJSA-1 [11] was inactive.
With `O=C1C2=C(CCCC2)C(OCC2(CO)CC2)(c2ccc(Cl)cc2)N1Cc1ccc([N+](=O)[O-])cc1` (stereo not drawn), inhibition in [1] was half-maximal at 3.47 µM (IC50).
`O=C1c2cccc(Cl)c2C(OCC2(CO)CC2)(c2ccc(Cl)cc2)N1Cc1ccc(S(=O)(=O)C(F)(F)F)cc1` (stereo not drawn) had an IC50 in experiment [1] of 9 µM.
For the compound `O=C1c2cccc(Cl)c2C(OCC2(CO)CC2)(c2ccc(Cl)cc2)N1Cc1ccc([N+](=O)[O-])cc1` (single isomer, unassigned; (-)) [listing 2 of 2 here], the Activity entry with SJSA-1 [6], in the experiment on SJSA-1 [7] and in the experiment on SJSA-1 [8] was “Dose-dependent effect” throughout.
